{"data": "Published values from different studies", "note": "Lines come from different studies, so protocols differ."}
{"SMILES": "COc1ccc2nccc(N3CCc4c(cc(Cn5ccnc5)cc4-c4cn(C)nc4C(F)(F)F)C3=O)c2c1", "test system": "male CD-1 mouse, plasma", "conditions": "intravenous, 3 mg/kg", "clearance [mL/min/kg]": 27}
{"SMILES": "OC[C@H]1O[C@@H](c2ccc(Cl)c(Cc3ccc(O[C@H]4CCOC4)cc3)c2)[C@H](O)[C@@H](O)[C@@H]1O", "test system": "CD-1 mouse, plasma", "conditions": "intravenous, 5 mg/kg", "clearance [mL/min/kg]": 51.6}
{"SMILES": "COc1cc(OC)c2nccc(N3CCc4c(cc(Cn5ccnc5)cc4-c4cn(C)nc4C(F)(F)F)C3=O)c2c1", "test system": "male CD-1 mouse, plasma", "conditions": "intravenous, 3 mg/kg", "clearance [mL/min/kg]": 63}
{"SMILES": "COc1cc(C(=O)N2CCC(N3CCN(C)CC3)CC2)ccc1Nc1ncc2c(n1)N(C)c1ccccc1C(=O)N2C", "test system": "mouse, plasma", "conditions": "intravenous, 1 mg/kg", "clearance [mL/min/kg]": 5.6}
{"SMILES": "CNCCN(C)c1cc(C#N)cc(CCc2cc(C)cc(N)n2)c1", "test system": "male BALB/c mouse, brain", "conditions": "intravenous, 2 mg/kg", "clearance [mL/min/kg]": 21}
{"SMILES": "NC(=S)NN=Cc1ncccc1N", "test system": "female C57BL/6 mouse, plasma", "conditions": "intravenous, 20 mg/kg", "clearance [mL/min/kg]": 13.8}
{"SMILES": "O=C(Nc1ccc(Cl)c(Cl)c1)c1ccc(N2CCNCC2)c([N+](=O)[O-])c1", "test system": "male mouse, plasma", "conditions": "oral, 10 mg/kg", "clearance [mL/min/kg]": 53.5}
{"SMILES": "CC(F)(F)CN1Cc2cc(C(F)(F)F)ncc2C2=CN=C(NCc3c(F)ccc4c3CCO4)N3C=NC(C1=O)C23 (centres unmarked)", "test system": "male CD-1 mouse, plasma", "conditions": "intravenous, 2 mg/kg", "clearance [mL/min/kg]": 0.39}
{"SMILES": "COc1nc(-c2cc(C)c(N[C@@H](C)c3c(F)cc(F)cc3F)nn2)ccc1-n1cnc(C)c1", "test system": "male CD-1 mouse, plasma", "conditions": "intravenous, 1 mg/kg, single dose", "clearance [mL/min/kg]": 6.33}
{"SMILES": "CC(C)(C)c1ccc(O)c(CN(Cc2cc(C(C)(C)C)ccc2O)C2CCC(NC(N)=O)CC2)c1 (centres unmarked)", "test system": "male C57BL/6 mouse, plasma", "conditions": "intraperitoneal, 10 mg/kg, single dose", "clearance [mL/min/kg]": 17}
{"SMILES": "Cc1ccc2cncc(N3CCc4c(cc(Cn5ccnc5)cc4-c4cn(C)nc4C(F)(F)F)C3=O)c2c1", "test system": "male CD-1 mouse, plasma", "conditions": "intravenous, 3 mg/kg", "clearance [mL/min/kg]": 16}
{"SMILES": "Cc1c(Br)cc(NC(=O)NS(=O)(=O)O)cc1Br", "test system": "CD-1 mouse, blood", "conditions": "intravenous, 2 mg/kg", "clearance [mL/min/kg]": 5.65}
{"SMILES": "Cc1noc(C)c1-c1ccc2nc(N3CCN(CCN(C)C)CC3)nc(N3CCOC[C@@H]3c3ccccc3)c2c1", "test system": "CD-1 mouse, plasma", "conditions": "intravenous, 2 mg/kg", "clearance [mL/min/kg]": 62.3}
{"SMILES": "CC(C)(Oc1cccc(N2CCC[C@@H](C(=O)N(Cc3ccc(-c4cn[nH]c4)cc3)C3CC3)C2)c1)C(=O)N1CCNCC1.Cl", "test system": "male C57BL/6 mouse, plasma", "conditions": "intravenous, 1 mg/kg", "clearance [mL/min/kg]": 44.2}
{"SMILES": "CC[C@H](C)[C@@H]1NC(=O)[C@@](C)(NC(=O)[C@H](CCCNC(=N)N)NC(=O)[C@H](CC(C)C)NC(=O)[C@@H](NC(=O)[C@H](CCC(N)=O)NC(=O)[C@H](CC(C)C)NC(C)=O)[C@@H](C)O)CCCC=CCCC[C@@](C)(C(=O)N[C@@H](CC(C)C)C(=O)N[C@@H](Cc2ccc3ccccc3c2)C(N)=O)NC(=O)[C@H](CCCNC(=N)N)NC(=O)[C@H](CCC(N)=O)NC1=O", "test system": "male BALB/c mouse, plasma", "conditions": "intravenous, 5 mg/kg", "clearance [mL/min/kg]": 0.662}
{"SMILES": "Cc1c(Br)cc(NC(=O)CS(=O)(=O)O)cc1Br", "test system": "CD-1 mouse, blood", "conditions": "intravenous, 2 mg/kg", "clearance [mL/min/kg]": 21.8}
{"SMILES": "CN(C)c1ccc(-c2cc(=O)c3ccc(O)c(O)c3o2)cc1", "test system": "mouse, plasma", "conditions": "intravenous, 1 mg/kg", "clearance [mL/min/kg]": 168}
{"SMILES": "Cc1noc(C)c1-c1ccc2nc(-c3cnn(CC(C)(C)O)c3)nc(N3CCNC[C@@H]3c3ccccc3)c2c1", "test system": "CD-1 mouse, plasma", "conditions": "intravenous, 2 mg/kg", "clearance [mL/min/kg]": 272}
{"SMILES": "Nc1ncc(-c2ccncc2)nc1Nc1ccc2[nH]ccc2c1", "test system": "male C57BL/6 mouse, plasma", "conditions": "intravenous, 5 mg/kg", "clearance [mL/min/kg]": 112}
{"SMILES": "CCNc1nc2c(c(N3CC(=O)Nc4cc(OC)ccc43)n1)CCC2", "test system": "female C57BL/6 mouse, plasma", "conditions": "intravenous, 4 mg/kg, single dose", "clearance [mL/min/kg]": 108}
